The source of these data is ChEMBL document CHEMBL1149480, “Discovery of a novel series of inhibitors of human cytomegalovirus primase” (Bioorg Med Chem Lett, 2006).

Active and inactive are the calls of the source. The calls are words filed in the database; no cut-off is given here.

What is called IC50 is the concentration that inhibits the measured activity by half. Read a low IC50 as higher potency.

Assay [1] has as its system Human alphaherpesvirus 1. Briefly: Antiviral activity against HSV. It counts as functional, organism-based.
Assay [2] has as its system Human gammaherpesvirus 4. Briefly: Antiviral activity against EBV. It counts as functional, organism-based.
The test system of assay [3] is Human immunodeficiency virus. The assay can be described thus: Antiviral activity against HIV. The class given is functional, organism-based.
The test system of assay [4] is Human betaherpesvirus 6. Briefly: Antiviral activity against HHV6. It counts as functional, organism-based.
Assay [5] deals with Murid betaherpesvirus 2. Briefly: Antiviral activity against rat CMV. It counts as functional, organism-based.
The test system of assay [6] is Caviid betaherpesvirus 2. The assay can be described thus: Antiviral activity against guinea pig CMV. It counts as functional, organism-based.
For assay [7], the system named is Murid betaherpesvirus 1. Briefly: Antiviral activity against mouse CMV. It counts as functional, organism-based.
Assay [8] is described as follows: Ratio of antiviral activity against human CMV to rhesus CMV. It counts as functional, Cercopithecine herpesvirus 8.
The test system of assay [9] is HFF. The assay can be described thus: Antiviral activity against human CMV by dot blot assay in HFF cells. It counts as functional, cell-based. The gist of the method:
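Dot blot DNA replication readout. HFF cells were seeded at 2 × 10^4 cells/well and infected with rhCMVLuc, clinical isolates or wild-type virus, then incubated 72 h with drug. Cells were lysed in 0.4 N NaOH, 0.5 M EDTA, applied to membrane by microfiltration and UV-crosslinked. DNA was hybridized to a hCMV-specific 32P probe and detected by phosphorimaging.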

For assay [10], the system named is HFF. The assay can be described thus: Antiviral activity against human CMV by luciferase reporter gene assay in HFF cells. The class given is functional, cell-based. An outline of the steps: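 HFF cells (10^4/well) were rested 2 h, then infected with rhCMVLuc at MOI 1 pfu/cell. Inoculum was removed after 1 h and drug added (0.005–5 µM or 0.05–50 µM) for 48 h at 37 °C. Luciferase was read with Mg(OAc)2, 30 mM Tricine pH 7.8 and 200 µM EDTA. IC50 is 50% inhibition of hCMV DNA replication.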
A general note: In a reporter assay the amount or activity of a reporter protein is the signal.

Assay [11] relates to Jurkat. The assay can be described thus: Cytotoxicity against human Jurkat cells. It counts as functional, cell-based. An outline of the steps:
(§1)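 HFF or Jurkat cells were seeded and compound added 3 h later. Alamar blue staining at 0, 24, 48 and 72 h, then a further 3 h incubation, with fluorescence read-out. IC50 is the concentration inhibiting cell growth by 50%.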

In assay [12] the test system is HFF. The assay can be described thus: Cytotoxicity against HFF cells. The settings on record: Homo sapiens. The class given is functional, cell-based. The gist of the method: as §1
The test system of assay [13] is Human betaherpesvirus 5. Briefly: Inhibition of human CMV growth by viral yield assay. The class given is functional. An outline of the steps:
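Viral yield: once CPE appeared, well supernatants were serially diluted 1:2 sixteen times and used to infect fresh HFF cells (10^4/well). Inoculum was removed after 1 h; cells were incubated 5–7 days until CPE. Yield was quantified and IC99.9 taken as the drug concentration giving 99.9% inhibition of replication.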

For assay [14], the system named is Human betaherpesvirus 5. Briefly: Inhibition of human CMV growth by plaque reduction assay. The class given is functional. The gist of the method:
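Plaques counted after 10-day incubation of 10^5 cells infected with 1000 pfu of wild-type, clinical-isolate or resistant virus; IC99.9 is the drug amount inhibiting plaque formation by 99.9%.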

Turning to `CCOc1nc(C)c([N+](=O)[O-])c(-n2ccnc2C)n1`, the outcome in assay [1], in assay [2], in [3], in [4], in [5] and in [6] was inactive. The outcome in assay [7] was inactive. Also, the Selectivity ratio result in assay [8] is listed as “>=10”. Moreover, half-maximal inhibition in [9] (IC50) was put at 0.67 µM.

For the compound `Cc1nccn1-c1nc(N(C)Cc2ccccc2)nc2c1S(=O)(=O)CC2`, the outcome in assay [1], in assay [2], in assay [3], in assay [4], in [5] and in assay [6] was inactive. Moreover, the result in assay [7] was inactive. In addition, the Selectivity ratio result in assay [8] was “>=10”. For the same compound, in assay [10], the IC50 was more than 30 µM.

On to `Cc1nc(N(C)Cc2ccccc2)nc(-n2ccnc2-c2ccccc2)c1[N+](=O)[O-]`, for which the result in [1], in [2], in [3], in [4], in assay [5] and in assay [6] was inactive. The outcome in assay [7] was inactive. Besides, the Selectivity ratio entry in [8] was “>=10”. For the same compound, the half-maximal inhibitory concentration (IC50) in [10] turned out to be 5 µM.

Take `Cc1nccn1-c1nc(N(C)Cc2ccccc2)ncc1[N+](=O)[O-]`: the result in assay [1], in assay [2], in [3], in assay [4], in assay [5] and in assay [6] was inactive. Moreover, the outcome in assay [7] was inactive. The Selectivity ratio result in assay [8] was “>=10”. Further, in assay [10], the IC50 amounted to 3 µM.

On to `Cc1nc(N(C)Cc2ccccc2)nc(-n2ccnc2)c1[N+](=O)[O-]`, for which the outcome in [1], in [2], in assay [3], in assay [4], in [5] and in assay [6] was inactive. Besides, the result in [7] was inactive. Further, in assay [8], the Selectivity ratio result is listed as “>=10”. The same compound displayed an IC50 in [10] of 0.02 µM.

As to `Cc1nccn1-c1nc(N(C)Cc2ccccc2)nc(Cl)c1[N+](=O)[O-]`, the outcome in assay [1], in assay [2], in [3], in assay [4], in assay [5] and in assay [6] was inactive. The outcome in assay [7] was inactive. The Selectivity ratio entry in assay [8] is reported as “>=10”. Besides, in assay [10], the IC50 was more than 30 µM.

For `Nc1ccn(C[C@@H](CO)OCP(=O)(O)O)c(=O)n1.O.O` [CIDOFOVIR], the IC50 in [11] was 100 µM; in [12], more than 100 µM. The IC100 in assay [13] came out at 1 µM; in [14], 2.5 µM.

With `Nc1nc2c(ncn2COC(CO)CO)c(=O)[nH]1` [GANCICLOVIR], the IC50 in assay [11] and in assay [12] was more than 100 µM in each case. The IC100 in [13] worked out at 5 µM; in assay [14], 10 µM.

Consider `Cc1nc(N(C)Cc2ccccc2)nc(-n2c(C)nc3ccccc32)c1[N+](=O)[O-]`, for which the result in assay [1], in assay [2], in assay [3], in assay [4], in assay [5] and in assay [6] was inactive. For the same compound, the result in assay [7] was inactive. In addition, the Selectivity ratio result in assay [8] is “>=10”. Besides, the IC50 in [10] is more than 30 µM.

On to `Cc1cc(-n2ccnc2C)nc(N(C)Cc2ccccc2)n1`, for which the outcome in assay [1], in assay [2], in assay [3], in assay [4], in assay [5] and in assay [6] was inactive. Further, in assay [7], the outcome was inactive. In addition, in assay [8], the Selectivity ratio result is on record as “>=10”. This compound also came in with an IC50 in assay [10] of more than 30 µM.

On to `Cc1nc(N(C)Cc2ccccc2)nc(-n2ccnc2C(C)C)c1[N+](=O)[O-]`, for which the outcome in [1], in assay [2], in assay [3], in [4], in [5] and in assay [6] was inactive. The outcome in assay [7] was inactive. Further, the Selectivity ratio entry in assay [8] is on record as “>=10”. In assay [10], this compound returned a 50% inhibitory concentration (IC50) of 0.77 µM.

Turning to `Cc1cn(-c2nc(N(C)Cc3ccccc3)nc(C)c2[N+](=O)[O-])cn1`, the outcome in [1], in assay [2], in [3], in assay [4], in assay [5] and in [6] was inactive. Also, the outcome in [7] was inactive. In addition, in assay [8], the Selectivity ratio result is listed as “>=10”. Moreover, the IC50 in assay [10] stood at 10 µM.

With `Cc1nccn1-c1nc(N(C)Cc2ccccc2)nc(C(C)C)c1[N+](=O)[O-]`, the outcome in assay [1], in assay [2], in assay [3], in assay [4], in assay [5] and in assay [6] was inactive. The outcome in assay [7] was inactive. The Selectivity ratio result in assay [8] is recorded as “>=10”. In addition, the IC50 in assay [10] is 3 µM.

For the compound `CCc1nccn1-c1nc(N(C)Cc2ccccc2)nc(C)c1[N+](=O)[O-]`, the result in assay [1], in assay [2], in [3], in assay [4], in assay [5] and in [6] was inactive. In addition, the result in [7] was inactive. Also, the Selectivity ratio result in [8] is “>=10”. In [10], this compound showed a concentration for half-maximal inhibition (IC50) of 0.19 µM.

With `Cc1nc(N2CCC(C)CC2)nc(-n2ccnc2C)c1[N+](=O)[O-]`, the result in assay [1], in [2], in assay [3], in assay [4], in [5] and in assay [6] was inactive. Moreover, the result in [7] was inactive. Also, in [8], the Selectivity ratio result was “>=10”. The same compound returned a 50% inhibitory concentration (IC50) in [9] of 0.3 µM.

On to `Cc1nc(N(C)Cc2ccccc2)nc(-n2ccnc2C)n1`, for which the outcome in [1], in assay [2], in assay [3], in [4], in [5] and in assay [6] was inactive. The result in assay [7] was inactive. In addition, in [8], the Selectivity ratio result was “>=10”. The compound further showed a concentration for half-maximal inhibition (IC50) in assay [10] of more than 30 µM.

For the compound `CCCCN(C)c1nc(C)c([N+](=O)[O-])c(-n2ccnc2C)n1`, the result in assay [1], in assay [2], in [3], in assay [4], in assay [5] and in assay [6] was inactive. Also, the result in assay [7] was inactive. Also, in assay [8], the Selectivity ratio result is “>=10”. The compound further registered an IC50 in [9] of 0.3 µM.

Take `Cc1nccn1-c1nc(N(C)Cc2ccccc2)nc(CCN(C)C)c1[N+](=O)[O-]`: the result in assay [1], in assay [2], in assay [3], in assay [4], in assay [5] and in [6] was inactive. For the same compound, the result in [7] was inactive. The Selectivity ratio entry in assay [8] was “>=10”. The same compound showed an IC50 in assay [10] of 6 µM.

With `[3H]CC([3H])c1nc(N(C)Cc2ccccc2)nc(-n2ccnc2C)c1[N+](=O)[O-]` (configuration not stated), in [8], the Selectivity ratio entry was “>=10”.

Regarding `Cc1nc(N(C)Cc2ccccc2)nc(-n2ccnc2C)c1C#N`, the result in assay [1], in assay [2], in [3], in [4], in assay [5] and in [6] was inactive. Moreover, the outcome in [7] was inactive. Moreover, the Selectivity ratio result in [8] was “>=10”. In assay [10], this compound gave an IC50 of more than 30 µM.
